The source made the active and inactive calls. No cut-off for these calls is given here.
Assays:
[1] = molecular target: T1, Aldo-keto reductase family 1 member B1 (Homo sapiens, UniProt P15121); experiment: Inhibition of aldose reductase (aldo-keto reductase, AKR1B1) isolated from human placenta.
[2] = Partition coefficient (logP); assay type: physicochemical; conditions: octanol/water
[3] = Compound was evaluated for the apparent pKa (dioxane/water) the ratio 2:1; assay type: physicochemical; conditions: dioxane/water 2:1
Rattus norvegicus [4] = experiment: Compound was evaluated for the ED50(chronic) in male Sprague-Dawley rats(n=5) treated with streptozotocin (85 mg/kg intravenously).; conditions: oral
[5] = Compound was evaluated for the apparent pKa (dioxane/water) in the ratio 1:1; assay type: physicochemical; conditions: dioxane/water 1:1
[6] = tested on: aldose reductase (Rattus norvegicus); experiment: In vivo inhibition of sorbitol accumulation in the rat following 10 mg/kg p.o. administration.; conditions: at 10 mg/kg
Rattus norvegicus [7] = experiment: Compound was evaluated for the ED50(acute) in male Sprague-Dawley rats(n=4) treated with streptozotocin (85 mg/kg intravenously).; assay type: functional
How it was run: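 Streptozotocin-diabetic rats (85 mg/kg iv) dosed by oral gavage, aqueous suspension or solution, at 4, 7 and 24 h. Killed at 27 h. […] ED50 from log linear regression.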

[8] = Compound was evaluated for the partition coefficient (octanol/pH 7.4 buffer); assay type: physicochemical
How it was run: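 Partition measured between n-octanol and pH 7.4 buffer.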

Rattus norvegicus [9] = experiment: Compound was evaluated for the ED50(chronic) in male Sprague-Dawley rats(n=5) treated with streptozotocin (85 mg/kg intravenously).; conditions: oral; remark: listed apart in the source
[10] = molecular target: T2, Aldo-keto reductase family 1 member B1 (Rattus norvegicus, UniProt P07943); experiment: Compound was tested for the inhibition of the rat lens aldose reductase using the substrate as glyceraldehyde
[11] = molecular target: T2, Aldo-keto reductase family 1 member B1; experiment: Compound was tested for the inhibition of the rat lens aldose reductase using the substrate as glucose.
Rattus norvegicus [12] = organism: Rattus norvegicus; experiment: Compound was tested for the inhibition of sorbitol accumulation in washed rat erythrocytes.
[13] = molecular target: T1, Aldo-keto reductase family 1 member B1; experiment: Compound was evaluated for its ability to inhibit the aldose reductase isolated from human placentae; Inactive at 10E-4 M
Rattus norvegicus [14] = experiment: Compound was evaluated in vivo for the inhibition of sorbitol accumulation administered orally at a dose of 5 mg/kg.; assay type: functional; conditions: route oral
Rattus norvegicus [15] = experiment: Compound was evaluated in vivo for the inhibition of sorbitol accumulation administered orally at a dose of 0.25 mg/kg.; assay type: functional; conditions: route oral
[16] = Compound was evaluated for the apparent pKa (dioxane/water)the ratio 2:1; assay type: physicochemical; conditions: dioxane/water 2:1
Homo sapiens = organism: Homo sapiens; experiment: Compound was tested for the inhibition of sorbitol accumulation in washed human erythrocytes.; assay type: functional
Rattus norvegicus [17] = experiment: Compound was evaluated in vivo for the inhibition of sorbitol accumulation administered orally at a dose of 5 mg/kg; Not significant; assay type: functional, organism-based; parameters: dose 5 mg/kg

IC50 [1] [nM]	logP [2]	pKa [3]	pKa [5]	logD [8]	SMILES	ED50 (Rattus norvegicus [4]) [mg/kg]	ED50 (Rattus norvegicus [9]) [mg/kg]	ED50 (Rattus norvegicus [7]; iv) [mg/kg]	also measured
6.3	3.01	6.38	5.47	0.05	O=C(O)Cc1nn(Cc2nc3cc(F)cc(F)c3s2)c(=O)c2ccccc12	4			inhibition [6]: 80%; ED50 (Rattus norvegicus [7]; oral): 3.2 mg/kg
					CN1C(C(=O)Nc2nccs2)=C(O)c2ccccc2S1(=O)=O [SUDOXICAM]				IC50 [13]: Not Active
6.9	2.42	6.35	5.49	-0.3	O=C(O)Cc1nn(Cc2nc3cc(F)ccc3s2)c(=O)c2ccccc12		5.3	5.3	inhibition in vivo at 5 mg/kg (Rattus norvegicus [14]): 60%
					O=C1NC(=O)[C@@]2(CCOc3ccc(F)cc32)N1 [SORBINIL]	0.8			inhibition in vivo at 0.25 mg/kg (Rattus norvegicus [15]): 40.1%
3.1	3.35				O=C(O)Cc1nn(Cc2nc3cc(Br)ccc3s2)c(=O)c2ccccc12		4.9	5.6	pKa [16]: 6.35
					COc1ccc2c(C(=S)N(C)CC(=O)O)cccc2c1C(F)(F)F [TOLRESTAT]	26			IC50 (Homo sapiens): 15 nM
110					CC(C)c1ccc2c(CC(=O)O)nn(Cc3nc4ccccc4s3)c(=O)c2c1				inhibition (Rattus norvegicus [17]): inactive

SMILES	IC50 [1] [nM]	logP [2]	pKa [3]	pKa [5]	logD [8]	ED50 (Rattus norvegicus [4]) [mg/kg]	ED50 (Rattus norvegicus [9]) [mg/kg]	ED50 (Rattus norvegicus [7]; iv) [mg/kg]	also measured
O=C(O)Cc1nn(Cc2nc3cc(C(F)(F)F)ccc3s2)c(=O)c2ccccc12 [ZOPOLRESTAT]		3.43	6.38	5.46	0.55		2	3.6	IC50 [10]: 41 nM; IC50 [11]: 10 nM; IC50 (Rattus norvegicus [12]): 220 nM

— ChEMBL document CHEMBL1125712 (J Med Chem, 1991)
